# Screens deposited in PubChem BioAssay by several laboratories.
# CHO parental Ca: ATP-evoked calcium signal inhibitors, parental CHO, primary screen, counter-screen for OX1R antagonist project, cell-based, fluorescence, Fluo-8 calcium dye; parental CHO-K1, ATP-induced calcium, Fluo-8 fluorescence; inhibition, % at 5.6 µM; actives 0.63% (n = 330,000); AID 463079, 2010;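 active = inhibition above that plate's mean sample inhibition plus 3 SD, cut at about 26% in these data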;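 also: 0% = ATP-challenged DMSO wells and 100% = DMSO wells without ATP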
#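 Test system: parental CHO cells; detection: calcium-sensitive Fluo-8 fluorescence; evaluation: percent inhibition of calcium signal; also added: ATP as calcium-mobilizing challenge; repeats: one well per compound; control set: ATP-challenged DMSO wells low, unchallenged DMSO wells high; compound: single nominal dose of 5.6 µM per compound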
# OX1R antag-1: OX1R (HCRTR1) antagonists, primary screen, fluorescence, CHO/OX1R cells, Fluo-8 calcium, orexin A | Orexin/Hypocretin receptor type 1 (Homo sapiens), O43613 | Fluo-8 calcium fluorescence | inhibition, % at 5 µM | actives 0.43% (n = 330,000);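 active = inhibition above its plate's threshold, mean inhibition of all tested compounds on the plate plus 3 SD, cut at about 37% in these data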;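 also: 0% = orexin A challenge wells and 100% = SB-334867-A antagonist wells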
# EP2 antag: human EP2 receptor antagonists, primary screen, TR-FRET cAMP, C6 glioma cells; Prostaglandin E2 receptor EP2 subtype (Homo sapiens), P43116; C6 glioma cells expressing human EP2; cells stimulated with saturating PGE2; inhibition, % at 25 µM; actives 0.52% (n = 260,000);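 active = percent inhibition above 40 after rounding to a whole number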;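 also: rat C6 glioma host cells with rolipram phosphodiesterase inhibitor present; the protocol text gives 20 µM as final concentration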
# Target sequence (P43116 whole entry, looked up): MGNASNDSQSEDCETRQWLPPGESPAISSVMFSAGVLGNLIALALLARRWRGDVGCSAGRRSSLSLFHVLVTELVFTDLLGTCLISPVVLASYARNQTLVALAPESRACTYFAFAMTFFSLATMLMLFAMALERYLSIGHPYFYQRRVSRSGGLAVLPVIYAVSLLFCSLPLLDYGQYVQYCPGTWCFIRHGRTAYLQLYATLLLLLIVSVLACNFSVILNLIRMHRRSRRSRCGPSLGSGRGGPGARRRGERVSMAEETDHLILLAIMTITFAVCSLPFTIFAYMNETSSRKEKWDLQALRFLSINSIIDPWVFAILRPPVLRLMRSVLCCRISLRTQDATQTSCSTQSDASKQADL
# GPR7 antagonist: GPR7 receptor antagonists, primary screen, cell-based, fluorescence, single concentration. inhibition, % at 4.4 µM. GPR7-expressing cells, fluorescence antagonist assay. AID 1861, 2009. actives 1.1% (n = 290,000). Neuropeptides B/W receptor type 1 (Homo sapiens), P48145; in the data active = inhibition above about 16%, passing the limit was not always enough;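 also: cells stimulated with the agonist NPW; 0% = agonist with vehicle and 100% = vehicle without agonist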
# Target sequence (P48145 whole entry, looked up): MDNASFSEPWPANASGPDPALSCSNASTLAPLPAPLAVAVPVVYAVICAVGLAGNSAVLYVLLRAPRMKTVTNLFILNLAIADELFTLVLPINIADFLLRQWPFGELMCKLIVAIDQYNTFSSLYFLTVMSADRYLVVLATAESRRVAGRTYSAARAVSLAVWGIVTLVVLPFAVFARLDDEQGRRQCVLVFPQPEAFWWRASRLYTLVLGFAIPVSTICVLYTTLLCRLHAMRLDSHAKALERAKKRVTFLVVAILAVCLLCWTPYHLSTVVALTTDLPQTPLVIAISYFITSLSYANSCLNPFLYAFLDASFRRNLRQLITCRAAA
# OX1R antag-2: antagonists of human orexin 1 receptor (OX1R) | Orexin/Hypocretin receptor type 1 (Homo sapiens), O43613 | OX1R-expressing cells, FRET antagonist read-out | inhibition, % at 6.6 µM | actives 1.8% (n = 330,000) | AID 485270, 2010; in the data active = inhibition mostly above about 38%, no sharp cut-off; inactive = mostly below about 40%;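 also: 0% = agonist challenge alone and 100% = reference antagonist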
# EP2 mod: EP2 receptor modulators, cAMP readout, primary screen, cell-based, HTRF cAMP, PGE2 stimulation; induction, % at 25 µM; EP2-expressing cells, cAMP HTRF FRET, PGE2 co-stimulation; actives 0.83% (n = 260,000); Prostaglandin E2 receptor EP2 subtype (Homo sapiens), P43116;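 active = compounds whose cAMP rise, as percent of the full-agonist control response, exceeds 60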;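 also: rat C6 glioma line stably carrying human EP2 under a CMV promoter; the protocol text gives 20 µM as final concentration; 100% = response of wells given 1 µM PGE2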
# OX1R HTRF confirm: OX1R (HCRTR1) antagonists, confirmation, cell-based, HTRF; inhibition, % at 6.6 µM; shares compounds with OX1R antag-2; actives 49% (n = 1,800); OX1R-expressing cells, HTRF antagonist assay; in the data active = inhibition above about 55%;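 also: CHO cells expressing OX1R stimulated with orexin A at about EC80; 0% = agonist challenge alone and 100% = reference antagonist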
# CHO-K1 HTRF cnt: signal inhibition in parental CHO-K1 cells, counter-screen for OX1R antagonist project, cell-based, HTRF; shares compounds with OX1R antag-2; HTRF counterscreen; inhibition, % at 6.6 µM; actives 48% (n = 1,800); AID 493232, 2011; in the data active = inhibition above about 17%;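 also: 0% = agonist challenge with vehicle and 100% = vehicle alone without agonist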
# The depositor's hits bear a star; nt = not tested or not shown; + = active, no number. In the library only some 3.7% were active in any assay of this set; here they are far more common.
SMILES,CHO parental Ca,OX1R antag-1,EP2 antag,GPR7 antagonist,OX1R antag-2,EP2 mod,OX1R HTRF confirm,CHO-K1 HTRF cnt
NC(=O)CSc1ncc(-c2ccc(F)cc2)n1Cc1ccco1,nt,nt,13,nt,nt,15,nt,nt
Cc1ccc(NCC(=O)N=Nc2c(O)n(C)c3ccccc23)cc1,11,-4,10,-5,95*,-50,38,32*
CCn1c(C)nc2cc(-c3nc4n(n3)Cc3ccccc3-4)ccc21,8,-12,6,3,88*,-23,81*,9
CCN(CC)C(=O)CSc1nnc2nnc3cc(C)ccc3n12,-21,-19,11,17,91*,-27,60*,103*
O=[n+]1c2c(n([O-])c3cc(F)c(F)cc31)CCCC2,-11,-15,11,-18,129*,7,39,77*
CC[C@H](C)[C@H](NC(N)=O)C(=O)OCC(=O)NCc1ccc(Cl)cc1,-19,-11,7,-2,6,15,nt,nt
Cc1noc(C)c1COc1ccccc1C(=O)NCc1ccccc1Cl,-34,-20,nt,nt,10,nt,nt,nt
CCOc1cc(/C=C/C(=O)c2ccc(OC)c(CN3CCOCC3)c2)cc(Br)c1O,3,3,nt,1,11,nt,nt,nt
Cn1c(COc2ccc(Cl)cc2)nnc1SCC(=O)Nc1ccc2c(c1)CCC2,-16,-18,9,0,1,-3,nt,nt
O=C1c2cc([N+](=O)[O-])cc3cc([N+](=O)[O-])cc(c23)C(=O)N1c1ccccn1,-7,-25,5,-5,82*,-41,73*,114*
O=C(CCNS(=O)(=O)c1cccc2nsnc12)N1CCN(c2ccccn2)CC1,-18,-20,12,1,127*,7,48,23*
COc1ccc(-n2c3c(cc(C(=O)Nc4ccc5c(c4)C(=O)NC5=O)c2=O)C(=O)CCC3)cc1,nt,nt,nt,-12,nt,nt,nt,nt
CNC(=O)c1nn(-c2ccccc2)ccc1=O,-21,3,15,4,12,28,nt,nt
Cc1cc(NC(=O)c2ccc(Cl)cc2)c(C(C)C)cc1O,-3,-3,15,-17,22,-4,nt,nt
Cc1cc2[nH]c(=O)c(=O)[nH]c2cc1S(=O)(=O)N(C)C1CCCCC1,-3,-11,nt,-9,4,nt,nt,nt
O=C(CSc1nnc2ccccn12)NNC(=O)c1ccc([N+](=O)[O-])cc1,-9,-6,4,-13,97*,0,35,36*
CCOCCCn1c(=NC(=O)c2cccnc2)c(C(=O)OCC)cc2c(=O)n3ccccc3nc21,-20,-35,20,-5,111*,29,57*,59*
CC(=O)Nc1ccc(Nc2ccc3nonc3c2[N+](=O)[O-])cc1,-1,-4,8,-8,+,-27,55*,93*
COc1ccc(C(=O)Nc2cccc(C(=O)N/N=C/c3ccc(OC)cc3OC)c2)cc1,-14,-27,nt,0,25,nt,nt,nt
O=C(NCC(c1cccs1)N1CCOCC1)c1cc([N+](=O)[O-])cc([N+](=O)[O-])c1 (stereo unspecified),-6,-9,9,6,112*,-12,39,58*
Cc1cccn2c(=O)c3cc(C#N)c(=NC(=O)c4ccncc4)n(CCCOC(C)C)c3nc12,-10,-16,8,-12,47,36,nt,nt
Nc1c(N=Nc2ccccc2F)c(=O)[nH]n1-c1ccccc1,-9,22,11,14,86*,-8,67*,12
O=c1[nH]c2cc(NCCO)c([N+](=O)[O-])cc2[nH]1,0,-3,11,-12,166*,30,66*,88*
CCN(CC)CCNc1cc(C)nc2c1C(=O)C(=O)C=C2N1CCCCC1,-18,-20,9,-7,83*,-5,47,76*
O=C(N/N=C\c1c(O)ccc2ccccc12)c1ccc(O)cc1,-17,-22,nt,-11,9,nt,nt,nt
SMILES,CHO parental Ca,OX1R antag-1,EP2 antag,GPR7 antagonist,OX1R antag-2,EP2 mod,OX1R HTRF confirm,CHO-K1 HTRF cnt
Cc1ccc(-c2[nH]c(=S)[nH]c(=O)c2C#N)cc1,-9,-8,6,-3,20,41,nt,nt
Cc1ccc(-c2ccccc2NC(=O)CS(=O)CC(=O)Nc2ccc(C)c(Cl)c2)o1 (stereo unspecified),6,11,nt,-13,82*,nt,43,7
Cc1cc(=O)oc2cc(OCC(=O)Nc3cccnc3)ccc12,-2,-10,nt,nt,4,nt,nt,nt
O=C1C(Cl)=C(NCCN2CCCCC2)C(=O)c2ccccc21,8,-11,17,0,90*,-92,68*,71*
CCN(C(=O)COC(=O)CSc1ccc(C(N)=O)cc1[N+](=O)[O-])C1CCCCC1,-9,-23,nt,-11,49,nt,nt,nt
Cc1cccc(NC(=O)c2cc(-c3c(C)cc(C)cc3O)n[nH]2)c1,-2,6,nt,-8,18,nt,nt,nt
Cc1ccc(/C=C2/Sc3ccccc3N(CC(=O)NCCCOC(C)C)C2=O)cc1,-20,27,3,-1,84*,54,70*,5
C/C(=N\Nc1nnc2c3ccccc3n(C)c2n1)c1ccc(C)o1,-13,0,18,-9,93*,-18,96*,17*
COC(=O)CSc1nsc(SCC(=O)OC)n1,-6,-14,6,-16,8,12,nt,nt
O=C(Nc1ccccc1)c1ccc2c(c1)CCN2S(=O)(=O)c1ccccc1,-5,-10,nt,-2,7,nt,nt,nt
COc1ccc(/C=C2\CCC(C3CCCC3)C2=O)c(OC)c1OC (stereo unspecified),-8,-20,nt,10,9,nt,nt,nt
CC1(C)CC2(CCO1)OC(=O)CC2C(=O)Nc1c(Cl)cccc1Cl (stereo unspecified),-3,-9,11,0,2,-6,nt,nt
N#Cc1cccn1-c1nccc(-c2cccs2)n1,-18,-9,5,-10,87*,-25,75*,2
COC(CNC(=O)c1ccc2nc(-c3cccs3)c(-c3cccs3)nc2c1)OC,-18,1,12,-1,84*,18,42,6
CCOc1ccc(N(CC(=O)N/N=C/c2cc([N+](=O)[O-])ccc2Cl)S(C)(=O)=O)cc1,0,13,14,2,81*,-15,22,7
CCOC(=O)CC1ON(C)C(=O)N1c1ccc([N+](=O)[O-])cc1 (stereo unspecified),-3,-11,18,4,101*,-4,26,17
NC(=O)c1c(NC(=O)c2ccccc2)sc2c1CCC2,-20,14,nt,2,89*,nt,84*,3
